Laboratory results from ChEMBL document CHEMBL1121611, “Synthesis and antileukemic activity of 1-methyl-2,5-diphenyl-3,4-bis(hydroxymethyl)-, 1,2,3-triphenyl-4,5-bis(hydroxymethyl)-, and 1-methyl-2,3-diphenyl-4,5-bis(hydroxymethyl)pyrrole bis(N-methylcarbamate)” (1980).

What was measured:
Assay type in all cases: functional, Mus musculus
[1] = test system: P388; assay: Animal weight loss was tested for P388 Lymphocytic Leukemia and measured for change in weight, in treated and control mice at dose of 200 mg/kg
Method in brief: (§1)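 P388 leukemia was induced by ip inoculation of ascitic fluid containing ca. 6 × 10^6 cells into male CD1F1 mice. Drug was given ip as a distilled water–Tween 80 suspension, nine daily doses starting 24 h after tumor inoculation. Body weight change was recorded on day 5, i.e. 4 days after the first injection, in treated and untreated control groups.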

[2] = test system: P388; assay: Compound was tested against P388 Lymphocytic Leukemia for %survival of mice measured as treated versus control at dose of 200 mg/kg
Method in brief: (§2)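 Male CD1F1 mice inoculated ip with ascitic fluid holding ca. 6 × 10^6 P388 cells. Drug given ip as a distilled water-Tween 80 suspension, nine daily doses starting 24 h after tumor inoculation. Median survival time of treated mice compared with untreated controls and expressed as % T/C; % T/C ≥ 120 counted as significant.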

[3] = test system: P388; assay: tested for toxity against P388 Lymphocytic Leukemia and measured for number of mice survived after five days of 12.5 mg/kg drug administration out of 6 mice tested
Method in brief: (§3)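 Male CD1F1 mice given ip ascitic fluid with ca. 6 × 10^6 P388 cells, then ip dosing in a distilled water-Tween 80 suspension, nine daily doses beginning 24 h post-inoculation. Surviving mice counted on day 5, i.e., 4 days after the first compound injection.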

[4] = test system: P388; assay: Toxicity was tested for P388 Lymphocytic Leukemia and measured for number of mice survived after five days of 25 mg/kg drug administration out of 6 mice tested; method in brief: as §3
[5] = test system: P388; assay: Animal weight loss was tested for P388 Lymphocytic Leukemia and measured for change in weight, in treated and control mice at dose of 25 mg/kg; set-up: unit not given here; method in brief: as §1
[6] = test system: P388; assay: Compound was tested against P388 Lymphocytic Leukemia for %survival of mice measured as treated versus control at dose of 100 mg/kg; method in brief: as §2
[7] = test system: P388; assay: Compound was tested against P388 Lymphocytic Leukemia for %survival of mice measured as treated versus control at dose of 50 mg/kg; method in brief: as §2
[8] = test system: P388; assay: Toxicity against P388 Lymphocytic Leukemia and measured for number of mice survived after five days of 50 mg/kg drug administration out of 6 mice tested; method in brief: as §3
[9] = test system: P388; assay: Animal weight loss was tested for P388 Lymphocytic Leukemia and measured for change in weight, in treated and control mice at dose of 50 mg/kg; set-up: unit not given here; method in brief: as §1
[10] = test system: P388; assay: Toxicity against P388 Lymphocytic Leukemia and measured for number of mice survived after five days of 100 mg/kg drug administration out of 6 mice tested; method in brief: as §3
[11] = test system: P388; assay: Animal weight loss was tested for P388 Lymphocytic Leukemia and measured for change in weight, in treated and control mice at dose of 12.5 mg/kg; set-up: unit not given here; method in brief: as §1
[12] = test system: P388; assay: Compound was tested against P388 Lymphocytic Leukemia for %survival of mice measured as treated versus control at dose of 25 mg/kg; method in brief: as §2
[13] = test system: P388; assay: Toxicity against P388 Lymphocytic Leukemia and measured for number of mice survived after five days of 200 mg/kg drug administration out of 6 mice tested; method in brief: as §3
[14] = test system: P388; assay: Animal weight loss was tested for P388 Lymphocytic Leukemia and measured for change in weight, in treated and control mice at dose of 100 mg/kg; set-up: unit not given here; method in brief: as §1
[15] = test system: P388; assay: Compound was tested against P388 Lymphocytic Leukemia for %survival of mice measured as treated versus control at dose of 12.5 mg/kg; method in brief: as §2
[16] = test system: P388; assay: Toxicity against P388 Lymphocytic Leukemia and measured for number of mice survived after five days of 12.5 mg/kg drug administration out of 6 mice tested; method in brief: as §3
[17] = test system: P388; assay: Toxicity against P388 Lymphocytic Leukemia and measured for number of mice survived after five days of 25 mg/kg drug administration out of 6 mice tested; method in brief: as §3
[18] = test system: P388; assay: Animal weight loss was tested for P388 Lymphocytic Leukemia and measured for change in weight, in treated and control mice at dose of 2.5 mg/kg
[19] = test system: P388; assay: Animal weight loss was tested for P388 Lymphocytic Leukemia and measured for change in weight, in treated and control mice at dose of 10 mg/kg
[20] = test system: P388; assay: Compound was tested against P388 Lymphocytic Leukemia for %survival of mice measured as treated versus control at dose of 10 mg/kg
[21] = test system: P388; assay: Compound was tested against P388 Lymphocytic Leukemia for %survival of mice measured as treated versus control at dose of 20 mg/kg
[22] = test system: P388; assay: Toxicity was tested for P388 Lymphocytic Leukemia and measured for number of mice survived after five days of 20 mg/kg drug administration out of 6 mice tested
[23] = test system: P388; assay: Animal weight loss was tested for P388 Lymphocytic Leukemia and measured for change in weight, in treated and control mice at dose of 5 mg/kg
[24] = test system: P388; assay: Toxicity was tested for P388 Lymphocytic Leukemia and measured for number of mice survived after five days of 40 mg/kg drug administration out of 6 mice tested
[25] = test system: P388; assay: Compound was tested against P388 Lymphocytic Leukemia for %survival of mice measured as treated versus control at dose of 40 mg/kg
[26] = test system: P388; assay: Toxicity against P388 Lymphocytic Leukemia and measured for number of mice survived after five days of 5 mg/kg drug administration out of 6 mice tested
[27] = test system: P388; assay: Toxicity against P388 Lymphocytic Leukemia and measured for number of mice survived after five days of 2.5 mg/kg drug administration out of 6 mice tested
[28] = test system: P388; assay: Toxicity against P388 Lymphocytic Leukemia and measured for change in weight, in treated and controlled mice at dose of 40 mg/kg
[29] = test system: P388; assay: Toxicity was tested for P388 Lymphocytic Leukemia and measured for number of mice survived after five days of 10 mg/kg drug administration out of 6 mice tested
[30] = test system: P388; assay: Compound was tested against P388 Lymphocytic Leukemia for %survival of mice measured as treated versus control at dose of 2.5 mg/kg
[31] = test system: P388; assay: Animal weight loss was tested for P388 Lymphocytic Leukemia and measured for change in weight, in treated and controlled mice at dose of 20 mg/kg
[32] = test system: P388; assay: Compound was tested against P388 Lymphocytic Leukemia for %survival of mice measured as treated versus control at dose of 5 mg/kg
[33] = test system: P388; assay: Animal weight loss was tested for P388 Lymphocytic Leukemia and measured for change in weight, in treated and control mice at dose of 6.25 mg/kg; method in brief: as §1
[34] = test system: P388; assay: Compound was tested against P388 Lymphocytic Leukemia for %survival of mice measured as treated versus control at dose of 6.25 mg/kg; method in brief: as §2
[35] = test system: P388; assay: Toxicity against P388 Lymphocytic Leukemia and measured for number of mice survived after five days of 6.25 mg/kg drug administration out of 6 mice tested; method in brief: as §3
[36] = test system: P388; assay: Compound was tested against P388 Lymphocytic Leukemia for %survival of mice measured as treated versus control at dose of 1.56 mg/kg; method in brief: as §2
[37] = test system: P388; assay: Toxicity against P388 Lymphocytic Leukemia and measured for number of mice survived after five days of 1.56 mg/kg drug administration out of 6 mice tested; method in brief: as §3
[38] = test system: P388; assay: Animal weight loss was tested for P388 Lymphocytic Leukemia and measured for change in weight, in treated and control mice at dose of 3.13 mg/kg; method in brief: as §1
[39] = test system: P388; assay: Animal weight loss was tested for P388 Lymphocytic Leukemia and measured for change in weight, in treated and control mice at dose of 1.56 mg/kg; method in brief: as §1
[40] = test system: P388; assay: Toxicity against P388 Lymphocytic Leukemia and measured for number of mice survived after five days of 3.13 mg/kg drug administration out of 6 mice tested; method in brief: as §3
[41] = test system: P388; assay: Compound was tested against P388 Lymphocytic Leukemia for %survival of mice measured as treated versus control at dose of 3.13 mg/kg; method in brief: as §2
[42] = test system: P388; assay: Toxicity against P388 Lymphocytic Leukemia and measured for number of female mice survived after five days of 25 mg/kg drug administration out of 6 mice tested
[43] = test system: P388; assay: Toxicity against P388 Lymphocytic Leukemia and measured for number of female mice survived after five days of 12.5 mg/kg drug administration out of 6 mice tested
[44] = test system: P388; assay: Toxicity against P388 Lymphocytic Leukemia and measured for number of female mice survived after five days of 6.25 mg/kg drug administration out of 6 mice tested

SMILES | Weight loss [1] | T/C [2] [%] | Weight loss [5] | T/C [6] [%] | T/C [7] [%] | No. of mice survived [8] | Weight loss [9] | No. of mice survived [10] | Weight loss [11] | T/C [12] [%] | No. of mice survived [13] | Weight loss [14] | T/C [15] [%] | No. of mice survived [16] | No. of mice survived [17] | Weight loss [33] | T/C [34] [%] | No. of mice survived [35] | further results
CNC(=O)OCc1c(-c2ccccc2)c(-c2ccccc2)n(-c2ccc(OC)cc2)c1COC(=O)NC | -1.3 | 135 | 0.5 | 124 | 119 | 6 | -0.8 | 6 | 0.3 | 119 | 6 | -1 | 106 | – | – | – | – | – | No. of mice survived [3]: 6; No. of mice survived [4]: 6
CNC(=O)OCc1c(-c2ccccc2)c(-c2ccccc2)n(-c2ccccc2)c1COC(=O)NC | -2.4 | 171 | 0.1 | 144 | 126 | 6 | -1.1 | 6 | -0.2 | 117 | 6 | -0.6 | 110 | 6 | 6 | – | – | – | –
CNC(=O)OCc1c(COC(=O)NC)c(-c2ccccc2)n(C)c1-c1ccccc1 | – | – | – | – | – | – | – | – | – | – | – | – | – | – | – | – | – | – | Weight loss [18]: -1.1; Weight loss [19]: -2.1; T/C [20]: 164%; T/C [21]: 205%; No. of mice survived [22]: 6; Weight loss [23]: -1; No. of mice survived [24]: 6; T/C [25]: 124%; No. of mice survived [26]: 6; No. of mice survived [27]: 6; Weight loss [28]: -4.4; No. of mice survived [29]: 6; T/C [30]: 135%; Weight loss [31]: -2.8; T/C [32]: 135%
CNC(=O)OCc1c(COC(=O)NC)c(-c2ccccc2)n(C)c1C | – | – | -3.9 | <70 | 90 | 6 | -4.6 | 5 | -3.3 | 145 | – | -6 | 130 | 6 | 6 | -2.5 | 135 | 6 | –
CNC(=O)OCc1c(-c2ccccc2)c(-c2ccccc2)n(C)c1COC(=O)NC | – | – | -3.2 | – | 160 | 6 | -2.5 | 5 | -1.4 | 160 | – | -6.1 | 164 | 6 | 6 | -1.1 | 138 | 6 | T/C [36]: 102%; No. of mice survived [37]: 6; Weight loss [38]: -0.8; Weight loss [39]: -2.3; No. of mice survived [40]: 6; T/C [41]: 128%
CNC(=O)OCc1c(COC(=O)NC)c(C)n(-c2ccccc2)c1C | – | – | – | – | – | – | – | – | – | 148 | – | – | 145 | – | – | – | 134 | – | No. of mice survived [42]: 6; No. of mice survived [43]: 5; No. of mice survived [44]: 5
